Source: ChEMBL document CHEMBL1141626, “Thiosemicarbazones active against Clostridium difficile” (2008)
The source made the active and inactive calls.

How the values were obtained:
Clostridioides difficile [1] = test: Antimicrobial activity against Clostridium difficile Z229 after 48 hrs; assay type: functional
Method in brief: (§1)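 Anaerobes incubated in an anaerobic cabinet for broth MIC determination. Drug-free incubations of the same organisms served as controls. Value is the minimum inhibitory concentration.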

Staphylococcus aureus [2] = test: Antimicrobial activity against Staphylococcus aureus K1 after 24 hrs; assay type: functional
Method in brief: (§2)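 MIC by dilution in nutrient broth. Anaerobic organisms were incubated in an anaerobic cabinet. Controls were the same organisms incubated without test compound.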

Clostridioides difficile [3] = test: Antimicrobial activity against Clostridium difficile NCTC 11204 after 48 hrs; assay type: functional; settings: NCTC 11204, 48 h; method in brief: as §1
[4] = tested on: Staphylococcus epidermidis; test: Antimicrobial activity against Staphylococcus epidermidis NCTC 11047 after 24 hrs; assay type: functional; settings: NCTC 11047, 24 h; method in brief: as §2
Cutibacterium acnes [5] = test: Antimicrobial activity against Propionibacterium acnes C3 after 48 hrs; assay type: functional; method in brief: as §2
Staphylococcus aureus [6] = test: Antimicrobial activity against Staphylococcus aureus H1 after 24 hrs; assay type: functional; method in brief: as §2
Staphylococcus aureus [7] = test: Antimicrobial activity against methicillin-resistant Staphylococcus aureus E1 after 24 hrs; assay type: functional; method in brief: as §2
Cutibacterium acnes [8] = test: Antimicrobial activity against Propionibacterium acnes B5 after 48 hrs; assay type: functional; method in brief: as §1
[9] = tested on: Staphylococcus epidermidis; test: Antimicrobial activity against Staphylococcus epidermidis 9 after 24 hrs; assay type: functional; method in brief: as §2
Staphylococcus aureus [10] = test: Antimicrobial activity against Staphylococcus aureus ATCC 6538 after 24 hrs; assay type: functional; settings: ATCC 6538, 24 h; method in brief: as §2
Clostridioides difficile [11] = test: Antimicrobial activity against Clostridium difficile O27 after 48 hrs; assay type: functional; method in brief: as §1
Staphylococcus aureus [12] = test: Antimicrobial activity against methicillin-resistant Staphylococcus aureus A1 after 24 hrs; assay type: functional; method in brief: as §2
Cutibacterium acnes [13] = test: Antimicrobial activity against Propionibacterium acnes NCTC 737 after 48 hrs; assay type: functional; settings: NCTC 737, 48 h; method in brief: as §2
Cutibacterium acnes [14] = test: Antimicrobial activity against Propionibacterium acnes C5 after 48 hrs; assay type: functional; method in brief: as §2
Clostridioides difficile [15] = test: Antimicrobial activity against Clostridium difficile Z162 after 48 hrs; assay type: functional; method in brief: as §1
[16] = tested on: Staphylococcus epidermidis; test: Antimicrobial activity against Staphylococcus epidermidis 4 after 24 hrs; assay type: functional; method in brief: as §2
Staphylococcus aureus [17] = test: Antimicrobial activity against methicillin-resistant Staphylococcus aureus C3 after 24 hrs; assay type: functional; method in brief: as §2
Staphylococcus aureus [18] = test: Antimicrobial activity against Micrococcus pyogenes; assay type: functional, organism-based
Bacillus subtilis = test: Antimicrobial activity against Bacillus subtilis; assay type: functional, organism-based
Streptococcus pyogenes = test: Antimicrobial activity against Streptococcus pyogenes; assay type: functional, organism-based
Escherichia coli = test: Antimicrobial activity against Escherichia coli; assay type: functional, organism-based
Candida albicans = test: Antimicrobial activity against Candida albicans; assay type: functional, organism-based
[19] = tested on: Trichophyton mentagrophytes; test: Antimicrobial activity against Trichophyton mentagrophytes; assay type: functional, organism-based

CNC(=S)N/N=C/C=C/c1ccco1
16 µg/mL: MIC (Cutibacterium acnes [5])
64 µg/mL: MIC (Clostridioides difficile [11])
> 256 µg/mL: MIC (Staphylococcus aureus [2]) | MIC (Clostridioides difficile [3]) | MIC [4] | MIC (Staphylococcus aureus [6]) | MIC (Staphylococcus aureus [7]) | MIC [9] | MIC (Staphylococcus aureus [10]) | MIC (Staphylococcus aureus [12]) | MIC (Clostridioides difficile [15]) | MIC (Staphylococcus aureus [17])
1 µg/mL: MIC (Cutibacterium acnes [14])
128 µg/mL: MIC (Clostridioides difficile [1]) | MIC [16]
32 µg/mL: MIC (Cutibacterium acnes [8]) | MIC (Cutibacterium acnes [13])

CNC(=S)N/N=C/C=C/c1ccc([N+](=O)[O-])o1
64 µg/mL: MIC (Clostridioides difficile [3]) | MIC (Staphylococcus aureus [7]) | MIC [9] | MIC (Staphylococcus aureus [12]) | MIC (Cutibacterium acnes [14]) | MIC (Staphylococcus aureus [17])
16 µg/mL: MIC (Clostridioides difficile [1]) | MIC (Staphylococcus aureus [6]) | MIC (Cutibacterium acnes [13])
1 µg/mL: MIC (Cutibacterium acnes [5]) | MIC (Cutibacterium acnes [8])
32 µg/mL: MIC [4] | MIC (Staphylococcus aureus [10]) | MIC (Clostridioides difficile [11]) | MIC (Clostridioides difficile [15]) | MIC [16]
> 256 µg/mL: MIC (Staphylococcus aureus [2])

CNC(=S)N/N=C/c1ccc([N+](=O)[O-])o1
64 µg/mL: MIC (Clostridioides difficile [1]) | MIC (Staphylococcus aureus [6]) | MIC (Staphylococcus aureus [7]) | MIC (Cutibacterium acnes [8]) | MIC (Staphylococcus aureus [10]) | MIC (Clostridioides difficile [11]) | MIC (Staphylococcus aureus [12]) | MIC (Cutibacterium acnes [14])
> 256 µg/mL: MIC (Clostridioides difficile [3]) | MIC (Clostridioides difficile [15]) | MIC (Staphylococcus aureus [17])
32 µg/mL: MIC [16]
128 µg/mL: MIC (Staphylococcus aureus [2]) | MIC [9]
16 µg/mL: MIC [4] | MIC (Cutibacterium acnes [5]) | MIC (Cutibacterium acnes [13])

CC(C)NC(=S)N/N=C/C=C/c1ccc([N+](=O)[O-])o1
> 256 µg/mL: MIC (Staphylococcus aureus [2]) | MIC (Clostridioides difficile [3]) | MIC (Staphylococcus aureus [7]) | MIC [9] | MIC (Staphylococcus aureus [10]) | MIC (Staphylococcus aureus [12]) | MIC (Clostridioides difficile [15]) | MIC (Staphylococcus aureus [17])
64 µg/mL: MIC (Clostridioides difficile [1]) | MIC [4] | MIC (Clostridioides difficile [11]) | MIC (Cutibacterium acnes [14]) | MIC [16]
256 µg/mL: MIC (Staphylococcus aureus [6])
32 µg/mL: MIC (Cutibacterium acnes [5]) | MIC (Cutibacterium acnes [8]) | MIC (Cutibacterium acnes [13])

CCNC(=S)N/N=C/c1ccc([N+](=O)[O-])o1
2 µg/mL: MIC (Cutibacterium acnes [5])
active: Activity (Staphylococcus aureus [18]) | Activity (Bacillus subtilis) | Activity (Streptococcus pyogenes) | Activity (Escherichia coli) | Activity (Candida albicans) | Activity [19]
32 µg/mL: MIC [4] | MIC (Cutibacterium acnes [8]) | MIC (Staphylococcus aureus [10]) | MIC (Cutibacterium acnes [14]) | MIC [16]
8 µg/mL: MIC (Clostridioides difficile [1])
16 µg/mL: MIC (Staphylococcus aureus [6]) | MIC (Cutibacterium acnes [13])
128 µg/mL: MIC (Clostridioides difficile [15])
64 µg/mL: MIC (Staphylococcus aureus [2]) | MIC (Clostridioides difficile [3]) | MIC (Staphylococcus aureus [7]) | MIC [9] | MIC (Clostridioides difficile [11]) | MIC (Staphylococcus aureus [12]) | MIC (Staphylococcus aureus [17])

CC(C)NC(=S)N/N=C/c1ccc([N+](=O)[O-])o1
128 µg/mL: MIC (Clostridioides difficile [1]) | MIC (Staphylococcus aureus [6])
32 µg/mL: MIC (Cutibacterium acnes [5])
> 256 µg/mL: MIC (Staphylococcus aureus [2]) | MIC (Clostridioides difficile [3]) | MIC (Staphylococcus aureus [7]) | MIC (Cutibacterium acnes [8]) | MIC [9] | MIC (Staphylococcus aureus [12]) | MIC (Clostridioides difficile [15]) | MIC [16] | MIC (Staphylococcus aureus [17])
64 µg/mL: MIC [4] | MIC (Staphylococcus aureus [10]) | MIC (Clostridioides difficile [11]) | MIC (Cutibacterium acnes [13]) | MIC (Cutibacterium acnes [14])

CN[C@H](CC(C)C)C(=O)N[C@H]1C(=O)N[C@@H](CC(N)=O)C(=O)N[C@H]2C(=O)N[C@H]3C(=O)N[C@H](C(=O)N[C@H](C(=O)O)c4cc(O)cc(O)c4-c4cc3ccc4O)[C@H](O)c3ccc(c(Cl)c3)Oc3cc2cc(c3O[C@@H]2O[C@H](CO)[C@@H](O)[C@H](O)[C@H]2O[C@H]2C[C@](C)(N)[C@H](O)[C@H](C)O2)Oc2ccc(cc2Cl)[C@H]1O [VANCOMYCIN]
1.5 µg/mL: MIC (Staphylococcus aureus [10])
0.5 µg/mL: MIC (Clostridioides difficile [3]) | MIC (Cutibacterium acnes [13])
0.75 µg/mL: MIC (Clostridioides difficile [11])

CC(C)NC(=S)N/N=C/C=C/c1ccco1
1 µg/mL: MIC (Cutibacterium acnes [5])
128 µg/mL: MIC (Clostridioides difficile [1])
64 µg/mL: MIC (Clostridioides difficile [11]) | MIC (Cutibacterium acnes [14])
32 µg/mL: MIC (Cutibacterium acnes [13])
> 256 µg/mL: MIC (Staphylococcus aureus [2]) | MIC (Clostridioides difficile [3]) | MIC [4] | MIC (Staphylococcus aureus [6]) | MIC (Staphylococcus aureus [7]) | MIC (Cutibacterium acnes [8]) | MIC [9] | MIC (Staphylococcus aureus [10]) | MIC (Staphylococcus aureus [12]) | MIC (Clostridioides difficile [15]) | MIC [16] | MIC (Staphylococcus aureus [17])

CC(C)(C)NC(=S)N/N=C/c1ccc([N+](=O)[O-])o1
32 µg/mL: MIC (Cutibacterium acnes [8])
128 µg/mL: MIC (Clostridioides difficile [3]) | MIC [4] | MIC (Clostridioides difficile [15])
16 µg/mL: MIC (Clostridioides difficile [1]) | MIC (Cutibacterium acnes [5]) | MIC (Cutibacterium acnes [14])
64 µg/mL: MIC (Staphylococcus aureus [2]) | MIC (Staphylococcus aureus [10]) | MIC (Cutibacterium acnes [13])
> 256 µg/mL: MIC (Staphylococcus aureus [6]) | MIC (Staphylococcus aureus [7]) | MIC [9] | MIC (Clostridioides difficile [11]) | MIC (Staphylococcus aureus [12]) | MIC [16] | MIC (Staphylococcus aureus [17])

CC(C)(C)NC(=S)N/N=C/C=C/c1ccco1
64 µg/mL: MIC (Clostridioides difficile [1]) | MIC (Cutibacterium acnes [8]) | MIC (Clostridioides difficile [11]) | MIC (Cutibacterium acnes [13])
1 µg/mL: MIC (Cutibacterium acnes [14])
> 256 µg/mL: MIC (Staphylococcus aureus [2]) | MIC (Clostridioides difficile [3]) | MIC [4] | MIC (Staphylococcus aureus [6]) | MIC (Staphylococcus aureus [7]) | MIC [9] | MIC (Staphylococcus aureus [10]) | MIC (Staphylococcus aureus [12]) | MIC (Clostridioides difficile [15]) | MIC [16] | MIC (Staphylococcus aureus [17])
4 µg/mL: MIC (Cutibacterium acnes [5])

CCNC(=S)N/N=C/C=C/c1ccco1
> 256 µg/mL: MIC (Staphylococcus aureus [2]) | MIC (Clostridioides difficile [3]) | MIC [4] | MIC (Staphylococcus aureus [6]) | MIC (Staphylococcus aureus [7]) | MIC (Cutibacterium acnes [8]) | MIC [9] | MIC (Staphylococcus aureus [10]) | MIC (Staphylococcus aureus [12]) | MIC (Clostridioides difficile [15]) | MIC [16] | MIC (Staphylococcus aureus [17])
32 µg/mL: MIC (Cutibacterium acnes [5]) | MIC (Cutibacterium acnes [14])
64 µg/mL: MIC (Clostridioides difficile [1]) | MIC (Clostridioides difficile [11])
16 µg/mL: MIC (Cutibacterium acnes [13])

CC(C)(C)NC(=S)N/N=C/C=C/c1ccc([N+](=O)[O-])o1
64 µg/mL: MIC (Clostridioides difficile [1]) | MIC (Staphylococcus aureus [6]) | MIC (Clostridioides difficile [11])
16 µg/mL: MIC (Cutibacterium acnes [13]) | MIC (Cutibacterium acnes [14])
32 µg/mL: MIC (Staphylococcus aureus [2]) | MIC (Cutibacterium acnes [8])
> 256 µg/mL: MIC (Clostridioides difficile [3]) | MIC [4] | MIC (Staphylococcus aureus [7]) | MIC [9] | MIC (Staphylococcus aureus [10]) | MIC (Staphylococcus aureus [12]) | MIC [16] | MIC (Staphylococcus aureus [17])
8 µg/mL: MIC (Cutibacterium acnes [5])
128 µg/mL: MIC (Clostridioides difficile [15])
